Test results published in ChEMBL document CHEMBL1759850, “Design, synthesis, and biological evaluation of novel γ-carboline ketones as anticancer agents” (Eur J Med Chem, 2011).

Columns and labels:
A549 [1] = experiment: Cytotoxicity against human A549 cells after 48 hrs by MTT assay; type: functional, cell-based; settings: A549, 48 h
Outline: (§1)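 Cells were exposed to drug for 48 h, then given MTT in RPMI-1640 for a further 4 h at 37 °C. Formazan was dissolved in DMSO and absorbance read at 570 nm after 5 min. Each assay was run in triplicate in three independent experiments. IC50 (50% inhibition of viability) was computed by dose-effect analysis.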

[2] = Cytotoxicity against human SGC cells after 48 hrs by MTT assay; type: functional, cell-based; outline: as §1
HCT-116 = experiment: Cytotoxicity against human HCT116 cells after 48 hrs by MTT assay; type: functional, cell-based; settings: HCT-116, 48 h; outline: as §1
MCF7 = experiment: Cytotoxicity against human MCF7 cells after 48 hrs by MTT assay; type: functional, cell-based; settings: MCF7, 48 h; outline: as §1
K562 [3] = experiment: Cytotoxicity against human K562 cells after 48 hrs by MTT assay; type: functional, cell-based; settings: K562, 48 h; outline: as §1
K562 [4] = experiment: Cytotoxicity against human multidrug-resistant K562 cells after 48 hrs by MTT assay; type: functional, cell-based; settings: K562, 48 h; outline: as §1
Tubulin [5] = experiment: Inhibition of tubulin polymerization in human MCF7 cells by fluorometric analysis
Outline: (§2)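 Tubulin polymerization was run at 37 °C in 80 mM PIPES (pH 6.9) with 20% glycerol, 1 mM GTP, 2.0 mM MgCl2 and 0.5 mM EGTA. It was followed kinetically on a fluorescence plate reader.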

Tubulin [6] = experiment: Inhibition of tubulin polymerization in human K562 cells by fluorometric analysis; outline: as §2
A549 [7] = experiment: Cell cycle arrest in human A549 cells assessed as accumulation at G0/G1 phase at 2 uM after 48 hrs by flow cytometric analysis; type: functional
Outline: (§3)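 A549 cells in exponential growth were treated for 48 h, washed twice in PBS and fixed in 75% ethanol. They were then incubated for 0.5 h at 37 °C and stained with propidium iodide for 15 min. DNA content was read on a FACSCalibur flow cytometer.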

A549 [8] = experiment: Cell cycle arrest in human A549 cells assessed as accumulation at G2/M phase at 2 uM after 48 hrs by flow cytometric analysis; type: functional; outline: as §3
A549 [9] = experiment: Cell cycle arrest in human A549 cells assessed as accumulation at S phase at 2 uM after 48 hrs by flow cytometric analysis; type: functional; outline: as §3

In the case of `CCn1c2ccncc2c2cc(C(=O)c3cccc(OC)c3)ccc21`, the IC50 (A549 [1]) is reported as 21.4 µM, the IC50 [2] is reported as 18.7 µM and the IC50 (HCT-116) is reported as 34.3 µM. It also gave an IC50 (MCF7) of 9.99 µM, an IC50 (K562 [3]) of 6.42 µM and an IC50 (K562 [4]) of 1.57 µM.

With `CCn1c2ccncc2c2cc(C(=O)c3ccc([N+](=O)[O-])cc3)ccc21` the IC50 (A549 [1]) was 29.1 µM, the IC50 [2] was > 100 µM and the IC50 (HCT-116) was 59.2 µM. For the same compound, the IC50 (MCF7) was 3.21 µM, the IC50 (K562 [3]) was 16.8 µM and the IC50 (K562 [4]) was 3.68 µM.

`CCn1c2ccncc2c2cc(C(=O)c3ccc(OC)cc3)ccc21` gave an IC50 (A549 [1]) of 20.5 µM, an IC50 [2] of 17.8 µM and an IC50 (HCT-116) of 70.2 µM. For the same compound, the IC50 (MCF7) was 3.85 µM, the IC50 (K562 [3]) was 6.39 µM and the IC50 (K562 [4]) was 2.09 µM.

For `CCn1c2ccncc2c2cc(C(=O)c3ccc(Cl)cc3)ccc21`, the IC50 (A549 [1]) was 27.2 µM, the IC50 [2] was 62.5 µM and the IC50 (HCT-116) was 62.6 µM. The IC50 (MCF7) was 30.6 µM, the IC50 (K562 [3]) was 4.69 µM and the IC50 (K562 [4]) was 1.58 µM.

For `CCn1c2ccncc2c2cc(C(=O)c3ccccc3Cl)ccc21`, the IC50 (A549 [1]) was 41.4 µM, the IC50 [2] was 38.6 µM and the IC50 (HCT-116) was 42.3 µM. For the same compound, the IC50 (MCF7) was 21 µM, the IC50 (K562 [3]) was 13.7 µM and the IC50 (K562 [4]) was 7.08 µM.

For `Cn1c2ccncc2c2cc(C(=O)c3ccccc3)ccc21`, the IC50 (K562 [3]) was 4.82 µM.

With `CCn1c2ccncc2c2cc(C(=O)c3ccccc3)ccc21` the IC50 (A549 [1]) was 23.2 µM, the IC50 [2] was 11.8 µM and the IC50 (HCT-116) was 8.63 µM. For the same compound, the IC50 (MCF7) was 8.36 µM, the IC50 (K562 [3]) was 4.96 µM and the IC50 (K562 [4]) was 9.09 µM.

For `CCn1c2ccncc2c2cc(C(=O)c3ccc(N)cc3)ccc21`, the IC50 (A549 [1]) was 49.3 µM, the IC50 [2] was > 100 µM and the IC50 (HCT-116) was 40.6 µM. The IC50 (MCF7) was 5.04 µM, the IC50 (K562 [3]) was 13.4 µM and the IC50 (K562 [4]) was 23.3 µM.

Compound `CC(C)n1c2ccncc2c2cc(C(=O)c3ccccc3)ccc21` has an IC50 (K562 [3]) of 6.46 µM.

For `CCn1c2ccc(C(=O)c3ccc(Br)cc3)cc2c2c[n+](CC)ccc21`, the IC50 (A549 [1]) was > 100 µM, the IC50 [2] was > 100 µM and the IC50 (HCT-116) was > 100 µM. The IC50 (MCF7) was 56 µM, the IC50 (K562 [3]) was > 100 µM and the IC50 (K562 [4]) was > 100 µM.

With `CCn1c2ccc(C(=O)c3ccccc3)cc2c2c[n+](CC)ccc21` the IC50 (A549 [1]) was > 100 µM, the IC50 [2] was > 100 µM and the IC50 (HCT-116) was > 100 µM. The IC50 (MCF7) was 12 µM, the IC50 (K562 [3]) was > 100 µM and the IC50 (K562 [4]) was > 100 µM.

`CCn1c2ccncc2c2cc(C(=O)c3ccc(S(C)(=O)=O)cc3)ccc21` gave an IC50 (A549 [1]) of 24.2 µM, an IC50 [2] of 24.9 µM and an IC50 (HCT-116) of 37.8 µM. It also gave an IC50 (MCF7) of 3.28 µM, an IC50 (K562 [3]) of 5.26 µM and an IC50 (K562 [4]) of 0.66 µM. The IC50 (Tubulin [5]) was 4.3 µM, the IC50 (Tubulin [6]) was 4.3 µM and the Activity (A549 [7]) was 10.29%. For the same compound, the Activity (A549 [8]) was 63.12% and the Activity (A549 [9]) was 26.59%.

`CCn1c2ccncc2c2cc(C(=O)c3ccccc3F)ccc21` showed an IC50 (A549 [1]) of 46.8 µM, an IC50 [2] of 35.6 µM and an IC50 (HCT-116) of 35.9 µM. It also gave an IC50 (MCF7) of 4.74 µM, an IC50 (K562 [3]) of 12.2 µM and an IC50 (K562 [4]) of 1.45 µM.

For `CCn1c2ccncc2c2cc(C(=O)c3ccc(Br)cc3)ccc21`, the IC50 (A549 [1]) was 35.1 µM, the IC50 [2] was 34 µM and the IC50 (HCT-116) was 24.3 µM. The IC50 (MCF7) was > 100 µM, the IC50 (K562 [3]) was 2.11 µM and the IC50 (K562 [4]) was 1.58 µM.
